Data set [1] is described as follows: folding enthalpy; higher = less favourable; fluorescence melt of hairpins on a sequencing array, two-state fit. To be noted: sodium 0.088 M. In short, it runs like this: (§1)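 Bootstrapped two-state fits yielded melting temperature and folding enthalpy for library hairpins. Cy3 fluorescence, with annealed Cy3 and quencher oligos, was imaged on a sequenced MiSeq flow cell in 50 mM Na-HEPES pH 8.0, 25 mM NaCl in 2.5 °C steps up to 60 °C, and normalised to pre-quench Cy3 and to control constructs. Four replicates were combined by inverse variance, and fitted temperatures were raised by 9.35 °C to match UV melts.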

The nature of data set [2]: melting temperature; fluorescence melt of hairpins on a sequencing array, two-state fit, raised by 9.35 °C to match UV melts. To be noted: sodium 0.088 M. An outline of the steps:
as §1

On to GATCGCACCCGCGATC ((((((....)))))), for which, in data set [1], the folding enthalpy is -38.9 kcal/mol. Moreover, the Tm in data set [2] came out at 67.6 °C.
For the sequence GTTAGCCCGAAAGGGAAC (((..(((....)))))), the folding enthalpy in data set [1] was -11.5 kcal/mol. The Tm in data set [2] turned out to be 28.1 °C.
For the sequence GGTGGACGAAAGTCTACC (((.(((....))).))), the folding enthalpy in data set [1] was -41.5 kcal/mol. Moreover, the Tm in data set [2] came out at 59 °C.
GAGGGTGGAAACACCTTC ((.((((....)))).)): in data set [1], the folding enthalpy is -15.9 kcal/mol. Besides, in data set [2], the Tm amounted to 47 °C.
For GCAACGGCGAAAGCCTGC (((..(((....)))))) the same measures were -15.2 kcal/mol and 47 °C.
For GATTAGGGAAACCCAATC ((((.((....)).)))) the same measures were -22.4 kcal/mol and 31.3 °C.
The matching figures for GTCTTAGGAAACTAAGAC (((((((....))))))): -38.4 kcal/mol and 53.7 °C.
Take GACGCCGAAAGGCTTGTC ((((((....)))..))): in data set [1], the folding enthalpy is -13.5 kcal/mol. Further, the Tm in data set [2] came to 41.1 °C.
The matching figures for GTTGACGAAAGTCAAAC ((((((....))).))): -13.9 kcal/mol and 51.3 °C.
The matching figures for GGTTACGAAAGTACCACC ((((((....)))..))): -14.4 kcal/mol and 36.6 °C.
For GTACGGGGAAACCCGTAC (((((((....))))))) the same measures were -41.9 kcal/mol and 67.3 °C.
As for GTGCTAGGAAACTAGCAC (((((((....))))))), the folding enthalpy in data set [1] was -49.4 kcal/mol. The Tm in data set [2] turned out to be 65 °C.
For GATCGCAATGCGATC ((((((...)))))) the same measures were -33 kcal/mol and 68.5 °C.
For GCTACGCGAAAGCACAGC (((..((....))..))), the folding enthalpy in data set [1] is -21.2 kcal/mol. Besides, the Tm in data set [2] came out at 46.5 °C.
Consider GATCCTGTATAGGATC ((((((....)))))), for which the folding enthalpy in data set [1] is -41.6 kcal/mol. Also, the Tm in data set [2] amounted to 59 °C.
For the sequence GTACTCCGAAAGGATTAC (((.(((....))).))), the folding enthalpy in data set [1] is -29.8 kcal/mol. The Tm in data set [2] came to 37.6 °C.
For GACTTGGGAAACCAAATC ((.((((....)))).)) the same measures were -14 kcal/mol and 28 °C.
Turning to GTCTACGAAAGTACGAC ((((((....))).))), in data set [1], the folding enthalpy is -22.8 kcal/mol. Also, the Tm in data set [2] worked out at 38.1 °C.
For CGGCACGGAAACGTCCCG (((.(((....))).))) the same measures were -26 kcal/mol and 42 °C.
For the sequence GTCCACGAAAGTGAAGAC ((((((....)))..))), the folding enthalpy in data set [1] was -23.1 kcal/mol. Besides, the Tm in data set [2] was 40.4 °C.
For the sequence GATCTGCGTACAGATC ((((((....)))))), the folding enthalpy in data set [1] is -36.4 kcal/mol. Moreover, the Tm in data set [2] came out at 53.9 °C.
For the sequence GCTGTTGGAAACAGTAGC (((..((....))..))), the folding enthalpy in data set [1] was -11.9 kcal/mol. In addition, the Tm in data set [2] is 41.6 °C.
With GTTGACGGAAACGTTGAC ((..(((....)))..)), the folding enthalpy in data set [1] was -25.4 kcal/mol. For the same sequence, the Tm in data set [2] was found to be 37.5 °C.
The matching figures for GGGAAACGAAAGTTACCC (((.(((....))).))): -29.5 kcal/mol and 50.7 °C.
In the case of GGTGCACGAAAGTGTACC (((.(((....))).))), the folding enthalpy in data set [1] was -38 kcal/mol. The Tm in data set [2] turned out to be 64.5 °C.
For GGTTGACGAAAGTCGACC (((.(((....))).))) the same measures were -46.8 kcal/mol and 63 °C.
For GACGAGCCGAAAGGCGTC (((..(((....)))))), the folding enthalpy in data set [1] was -8.53 kcal/mol. Moreover, the Tm in data set [2] came to 42.3 °C.
For GAAAGCGAAAGCTGATTC ((((((....)))..))) the same measures were -19.2 kcal/mol and 42 °C.
As for GCTGAGCGAAAGCTTGGC ((..(((....)))..)), the folding enthalpy in data set [1] is -20.9 kcal/mol. For the same sequence, in data set [2], the Tm came out at 55.4 °C.
For GCTCAACGAAAGTTAAGC (((.(((....))).))) the same measures were -26.4 kcal/mol and 42 °C.
For GCTCCGCGAAAGCGCGGC ((..(((....)))..)) the same measures were -11.9 kcal/mol and 44.8 °C.
For GAGTTTGGAAACAAGCTC (((.(((....))).))), the folding enthalpy in data set [1] was -34.8 kcal/mol. Moreover, in data set [2], the Tm was found to be 44.5 °C.
The matching figures for GATGGCGAAAGCCCCATC ((((((....)))..))): -7.84 kcal/mol and 25.5 °C.
For GTAACGGGAAACTGTTGC (.(((.(....).))).) the same measures were -22.8 kcal/mol and 32.9 °C.
The matching figures for GCGGAAGGAAACTTTCGC (((.(((....))).))): -36.1 kcal/mol and 53 °C.
With GATGCTGGAAACAGCGTC ((.((((....)))).)), in data set [1], the folding enthalpy was -39.7 kcal/mol. In addition, in data set [2], the Tm came to 54.5 °C.

The values above are taken from the array DNA melting data of Ke et al. (doi:10.1101/2024.01.08.574731).
